Key:
[1] = Teicoplanin steady-state plasma trough concentration; assay type: in vivo, human; settings: for teicoplanin Cmin: median (interquartile range)
In short: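 Retrospective cohort of adult ICU patients (Jan 2018–Dec 2023) under therapeutic drug monitoring of the test compound. Venous blood was drawn just before the next dose after at least 6 doses (steady state). Total plasma concentration was measured by HPLC, linear range 3.125–100.0 µg/mL. Target was Cmin ≥ 15.0 μg/mL. Non-normal data are given as median (interquartile range), counts as rate (%).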

[2] = cited from earlier work
albumin = settings: cited from earlier work

Row | Compound | percentage of teicoplanin Cmin >30.0 μg/mL ([1]; all values (64/404)) [%] | teicoplanin Cmin ([1]; patients who did not use caspofungin) | teicoplanin Cmin ([1]; patients who did not use voriconazole) | teicoplanin Cmin ([1]; patients who used caspofungin) | teicoplanin Cmin ([1]; patients who used voriconazole) | percentage of teicoplanin Cmin >30.0 μg/mL ([1]; patients with fungal co-infection) [%] | percentage of teicoplanin Cmin >30.0 μg/mL ([1]; patients without fungal infection) [%] | percentage of teicoplanin Cmin reaching the target (≥15.0 μg/mL) ([1]; year 2018 (12/50)) [%] | percentage of teicoplanin Cmin reaching the target (≥15.0 μg/mL) ([1]; year 2019 (11/18)) [%] | percentage of teicoplanin Cmin reaching the target (≥15.0 μg/mL) ([1]; year 2020 (26/40)) [%] | percentage of teicoplanin Cmin reaching the target (≥15.0 μg/mL) ([1]; year 2021 (34/49)) [%] | percentage of teicoplanin Cmin reaching the target (≥15.0 μg/mL) ([1]; year 2022 (66/88)) [%] | percentage of teicoplanin Cmin reaching the target (≥15.0 μg/mL) ([1]; year 2023 (123/159)) [%] | probability of target attainment (PTA) ([2]; model-based simulations, higher-dose regimens (12 mg/kg), MIC up to 0.5 mg/L, elderly critically ill patients with pneumonia) | probability of target attainment (PTA) of target Cmin ([2]; simulations, standard dosage regimen, critically ill patients with severe renal dysfunction (eGFR ≤30 mL/min/1.73 m²)) [%] | albumin binding (albumin)
1 | Teicoplanin | 15.8 | 19.67 (12.38, 25.45) μg/mL | 19.74 (13.22, 26.18) μg/mL | 20.12 (14.67, 26.68) μg/mL | 18.48 (10.84, 24.24) μg/mL | 20.3 | 12.0 | 24.0 | 61.1 | 65.0 | 69.4 | 75.0 | 77.4 | at least 85% | 52.8 | 
2 | CC[C@H](C)C[C@H](C)CCCCCCCCC(=O)N[C@H]1C[C@@H](O)[C@@H](NCCN)NC(=O)[C@@H]2[C@@H](O)CCN2C(=O)[C@H]([C@H](O)CCN)NC(=O)[C@H]([C@H](O)[C@@H](O)c2ccc(O)cc2)NC(=O)[C@@H]2C[C@@H](O)CN2C(=O)[C@H]([C@@H](C)O)NC1=O [Caspofungin] |  |  |  |  |  |  |  |  |  |  |  |  |  |  |  | ≈ 97%
3 | C[C@@H](c1ncncc1F)[C@](O)(Cn1cncn1)c1ccc(F)cc1F [voriconazole] |  |  |  |  |  |  |  |  |  |  |  |  |  |  |  | 58%

From article PMC12164861 (Drug Design, Development and Therapy, 2025)
